Active and inactive are the calls of the source. The calls are words filed in the database; no cut-off is given here.

One compound from ChEMBL document CHEMBL5247599, “New β-arylchalcogeno amines with procognitive properties targeting Carbonic Anhydrases and Monoamine Oxidases” (Eur J Med Chem, 2022) can be followed below.

The target of data set [1] is Carbonic anhydrase 13 (Homo sapiens) (UniProt Q8N1Q1). Put plainly: Binding affinity to human CA13 by phenol red dye based stopped flow CO2 hydration assay. The conditions noted are these: filed as activator. Summed up:
(§1)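 Purified recombinant human CA isoforms. CA-catalysed CO2 hydration was followed by stopped-flow with phenol red at 557 nm, taking initial rates over 10–100 s from at least six traces of the first 5–10% of reaction. Uncatalysed rates were subtracted. Activator stocks were 0.1 mM in deionised water, diluted down to 0.1 nM in assay buffer. K_A came from non-linear least-squares Michaelis–Menten fitting.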

Data set [2] deals with Mus musculus. The experiment in a line: Pro-cognitive activity in C57Bl6 mouse assessed as attenuation of long-term memory deficit by measuring increase in exploration time for novel object at 50 nmol/uL, icv measured after 24 hrs by novel object recognition test. In kind it is functional, organism-based. The essentials:
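Male adult C57Bl6 mice (8–9 weeks), lateral-ventricle cannula implanted one week before. 10-min habituation to empty open-field arena; 24 h later, 5-min acquisition with two identical objects, followed immediately by 5 µL i.c.v. infusion at 1 µL/min. 5-min retention test 24 h after acquisition with one familiar and one novel object; percentage exploration time per object, two-way ANOVA with Bonferroni.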

Data set [3] addresses Carbonic anhydrase 5B, mitochondrial (Homo sapiens) (UniProt Q9Y2D0). The experiment in a line: Binding affinity to human CA5b by phenol red dye based stopped flow CO2 hydration assay. Particulars: filed as activator. Summed up:
as §1

Data set [4] is described as follows: Toxicity in C57Bl6 mouse assessed as reduction in distance travel at 50 nmol/uL administered directly into lateral ventricle by open field test. The conditions noted are these: in vivo, icv_or_intrathecal. Summed up:
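Cannulated adult male C57Bl6 mice were placed in a 60×70 cm open-field arena 30 min after a 5 µL lateral-ventricle infusion. Total distance travelled over a 5-min session was recorded by overhead video tracking.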

Data set [5] concerns the target Carbonic anhydrase 1 (Homo sapiens) (UniProt P00915). Put plainly: Binding affinity to human CA1 by phenol red dye based stopped flow CO2 hydration assay. Particulars: filed as activator. The essentials:
as §1

For data set [6], the target named is Carbonic anhydrase 7 (Homo sapiens) (UniProt P43166). Put plainly: Binding affinity to human CA7 by phenol red dye based stopped flow CO2 hydration assay. Particulars: filed as activator. Summed up:
as §1

The target of data set [7] is Carbonic anhydrase 3 (Homo sapiens) (UniProt P07451). Put plainly: Binding affinity to human CA3 by phenol red dye based stopped flow CO2 hydration assay. Particulars: filed as activator. Summed up: as §1
Sequence of Carbonic anhydrase 3 (Homo sapiens) (P07451 whole entry): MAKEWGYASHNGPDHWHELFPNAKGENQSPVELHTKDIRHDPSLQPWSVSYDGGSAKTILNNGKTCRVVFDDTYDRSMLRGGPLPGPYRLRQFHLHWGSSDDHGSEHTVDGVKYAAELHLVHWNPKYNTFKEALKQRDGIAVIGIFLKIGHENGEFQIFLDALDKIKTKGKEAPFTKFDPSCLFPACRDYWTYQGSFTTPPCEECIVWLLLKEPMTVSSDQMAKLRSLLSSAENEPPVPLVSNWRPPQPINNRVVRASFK
Data set [8] deals with Carbonic anhydrase 14 (Homo sapiens) (UniProt Q9ULX7). The experiment in a line: Binding affinity to human CA14 by phenol red dye based stopped flow CO2 hydration assay. Particulars: filed as activator. Summed up: as §1
Sequence of Carbonic anhydrase 14 (Homo sapiens) (Q9ULX7 whole entry): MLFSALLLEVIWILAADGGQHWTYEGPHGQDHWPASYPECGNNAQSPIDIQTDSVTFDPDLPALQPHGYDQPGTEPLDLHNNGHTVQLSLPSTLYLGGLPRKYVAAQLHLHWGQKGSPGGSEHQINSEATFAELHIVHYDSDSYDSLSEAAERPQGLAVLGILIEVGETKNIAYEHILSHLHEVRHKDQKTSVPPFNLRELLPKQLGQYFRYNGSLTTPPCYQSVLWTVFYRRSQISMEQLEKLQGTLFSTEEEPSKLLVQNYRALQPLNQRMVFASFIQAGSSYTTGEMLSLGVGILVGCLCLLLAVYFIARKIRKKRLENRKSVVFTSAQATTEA
The test system of data set [9] is Mus musculus. Put plainly: Pro-cognitive activity in C57Bl6 mouse assessed as attenuation of long-term memory deficit by measuring increase in exploration time for novel object by measuring discrimination index at 50 nmol/uL, icv measured after 24 hrs by novel object recognition test. In kind it is functional. The essentials:
(§2)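 Novel object recognition in adult male C57Bl6 mice. Habituation was 10 min in an empty arena. Twenty-four hours later, mice explored two identical objects for 5 min, then received an immediate 5 µL lateral-ventricle infusion at 1 µL/min. A 5-min retention test with one familiar and one novel object followed 24 h later. Scores were % exploration time and DI = (tN−tF)/(tN+tF).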

The subject of data set [10] is Mus musculus. Put plainly: Pro-cognitive activity in C57Bl6 mouse assessed as attenuation of long-term memory deficit by measuring increase in exploration time for novel juvenile at 25 nmol/uL, icv measured after 48 hrs by novel object recognition test. In kind it is functional, organism-based. Summed up:
(§3)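 Male adult C57Bl6 mice (8–9 weeks), lateral-ventricle cannula implanted 7 days earlier. Social recognition: 10-min habituation to arena with two empty cups; 24 h later 10-min acquisition with an unfamiliar juvenile (3–4 weeks) under one wire cup. Immediately after, 5 µL i.c.v. infusion at 1 µL/min. Retention at 48 h with familiar and novel juvenile; percentage time exploring each cup (snout-to-cup contact).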

Data set [11] addresses Carbonic anhydrase 9 (Homo sapiens) (UniProt Q16790). The experiment in a line: Binding affinity to human CA9 by phenol red dye based stopped flow CO2 hydration assay. The conditions noted are these: filed as activator. The essentials:
as §1

Data set [12] concerns Mus musculus. The experiment in a line: Pro-cognitive activity in C57Bl6 mouse assessed as attenuation of long-term memory deficit by measuring increase in exploration time for novel juvenile at 50 nmol/uL, icv measured after 48 hrs by novel object recognition test. The class given is functional, organism-based. Summed up: as §3
Data set [13] deals with Mus musculus. Put plainly: Pro-cognitive activity in C57Bl6 mouse assessed as attenuation of long-term memory deficit by measuring increase in exploration time for novel object by measuring discrimination index at 25 nmol/uL, icv measured after 24 hrs by novel object recognition test.
The nature of data set [14]: Toxicity in overnight fasted C57Bl6 mouse assessed as reduction in food intake at 50 nmol/uL administered directly into lateral ventricle measured for 2 hrs. The conditions noted are these: in vivo, icv_or_intrathecal. Summed up:
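Overnight-fasted male C57Bl6 mice received a lateral-ventricle infusion. Food was presented 30 min later, and intake was recorded at 0.5 h intervals over 2 h as cumulative consumption corrected for body weight; n = 8–9 per group.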

The target in data set [15] is T1, Amine oxidase [flavin-containing] B (Homo sapiens, UniProt P27338).
T1 sequence (P27338 whole entry): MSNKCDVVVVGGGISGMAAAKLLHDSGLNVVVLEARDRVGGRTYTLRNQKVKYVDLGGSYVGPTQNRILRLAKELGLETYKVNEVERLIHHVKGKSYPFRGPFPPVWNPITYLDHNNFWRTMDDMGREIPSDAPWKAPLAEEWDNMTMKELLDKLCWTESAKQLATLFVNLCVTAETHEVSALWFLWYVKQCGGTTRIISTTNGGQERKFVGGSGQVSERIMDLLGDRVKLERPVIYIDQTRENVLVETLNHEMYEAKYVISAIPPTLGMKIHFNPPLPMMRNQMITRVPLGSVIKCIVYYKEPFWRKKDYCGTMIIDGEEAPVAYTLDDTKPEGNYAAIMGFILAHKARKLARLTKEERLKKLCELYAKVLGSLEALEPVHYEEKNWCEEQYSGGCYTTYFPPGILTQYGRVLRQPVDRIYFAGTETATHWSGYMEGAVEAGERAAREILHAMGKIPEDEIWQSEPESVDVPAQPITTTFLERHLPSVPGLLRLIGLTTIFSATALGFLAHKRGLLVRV

In data set [16] the target is Carbonic anhydrase 5A, mitochondrial (Homo sapiens) (UniProt P35218). Put plainly: Binding affinity to human CA5a by phenol red dye based stopped flow CO2 hydration assay. The conditions noted are these: filed as activator. Summed up:
as §1

For data set [17], the target named is Carbonic anhydrase 2 (Homo sapiens) (UniProt P00918). Put plainly: Binding affinity to human CA2 by phenol red dye based stopped flow CO2 hydration assay. The essentials:
as §1

The target in data set [18] is Carbonic anhydrase 6 (Homo sapiens) (UniProt P23280). The experiment in a line: Binding affinity to human CA6 by phenol red dye based stopped flow CO2 hydration assay. The conditions noted are these: filed as activator. The essentials: as §1
Sequence of Carbonic anhydrase 6 (Homo sapiens) (P23280 whole entry): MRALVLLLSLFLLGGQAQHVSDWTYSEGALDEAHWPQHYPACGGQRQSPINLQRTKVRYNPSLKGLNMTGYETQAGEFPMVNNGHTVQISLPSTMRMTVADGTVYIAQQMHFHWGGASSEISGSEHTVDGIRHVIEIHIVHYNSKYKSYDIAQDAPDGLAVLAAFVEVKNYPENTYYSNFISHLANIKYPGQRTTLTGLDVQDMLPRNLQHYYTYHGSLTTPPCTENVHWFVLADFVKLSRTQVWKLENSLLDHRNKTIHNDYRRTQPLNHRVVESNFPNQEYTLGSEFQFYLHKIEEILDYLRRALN
Data set [19] deals with Carbonic anhydrase 4 (Homo sapiens) (UniProt P22748). The experiment in a line: Binding affinity to human CA4 by phenol red dye based stopped flow CO2 hydration assay. The conditions noted are these: filed as activator. Summed up:
as §1

Data set [20] concerns Mus musculus. Put plainly: Pro-cognitive activity in C57Bl6 mouse assessed as attenuation of long-term memory deficit by measuring increase in exploration time for novel object at 25 nmol/uL, icv measured after 24 hrs by novel object recognition test. In kind it is functional, organism-based. The essentials:
as §2

Sequence of Carbonic anhydrase 13 (Homo sapiens) (Q8N1Q1 whole entry, looked up, canonical isoform): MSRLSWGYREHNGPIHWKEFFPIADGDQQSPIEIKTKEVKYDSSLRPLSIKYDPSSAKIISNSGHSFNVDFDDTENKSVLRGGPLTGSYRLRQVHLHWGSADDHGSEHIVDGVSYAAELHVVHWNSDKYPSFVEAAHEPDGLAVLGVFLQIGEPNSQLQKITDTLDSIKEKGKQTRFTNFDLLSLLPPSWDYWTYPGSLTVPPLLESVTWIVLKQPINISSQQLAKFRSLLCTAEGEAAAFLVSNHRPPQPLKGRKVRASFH
Sequence of Carbonic anhydrase 4 (Homo sapiens) (P22748 whole entry): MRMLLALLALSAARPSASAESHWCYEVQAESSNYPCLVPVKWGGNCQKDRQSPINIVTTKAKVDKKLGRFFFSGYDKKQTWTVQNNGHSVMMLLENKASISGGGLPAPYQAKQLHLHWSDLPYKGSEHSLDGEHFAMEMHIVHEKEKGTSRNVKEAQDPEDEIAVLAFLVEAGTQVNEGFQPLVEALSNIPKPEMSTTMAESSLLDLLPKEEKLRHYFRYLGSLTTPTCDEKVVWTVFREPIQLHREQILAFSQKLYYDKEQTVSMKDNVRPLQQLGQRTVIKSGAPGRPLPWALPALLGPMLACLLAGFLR
Sequence of Carbonic anhydrase 1 (Homo sapiens) (P00915 2-261 limits assumed): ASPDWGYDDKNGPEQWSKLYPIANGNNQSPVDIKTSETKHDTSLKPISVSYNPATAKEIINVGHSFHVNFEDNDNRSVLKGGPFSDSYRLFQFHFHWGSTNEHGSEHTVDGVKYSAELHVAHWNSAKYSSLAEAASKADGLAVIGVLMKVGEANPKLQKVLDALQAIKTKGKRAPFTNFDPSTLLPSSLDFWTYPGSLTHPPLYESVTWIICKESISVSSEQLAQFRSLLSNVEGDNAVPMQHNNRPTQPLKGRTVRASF
Sequence of Carbonic anhydrase 7 (Homo sapiens) (P43166 whole entry): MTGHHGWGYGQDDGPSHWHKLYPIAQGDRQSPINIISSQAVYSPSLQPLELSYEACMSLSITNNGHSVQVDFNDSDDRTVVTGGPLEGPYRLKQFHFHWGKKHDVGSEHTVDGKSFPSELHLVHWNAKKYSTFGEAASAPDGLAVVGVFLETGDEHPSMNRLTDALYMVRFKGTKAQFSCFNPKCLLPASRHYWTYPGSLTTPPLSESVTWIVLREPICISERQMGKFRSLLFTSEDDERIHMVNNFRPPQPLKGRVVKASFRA
Sequence of Carbonic anhydrase 5B, mitochondrial (Homo sapiens) (Q9Y2D0 whole entry): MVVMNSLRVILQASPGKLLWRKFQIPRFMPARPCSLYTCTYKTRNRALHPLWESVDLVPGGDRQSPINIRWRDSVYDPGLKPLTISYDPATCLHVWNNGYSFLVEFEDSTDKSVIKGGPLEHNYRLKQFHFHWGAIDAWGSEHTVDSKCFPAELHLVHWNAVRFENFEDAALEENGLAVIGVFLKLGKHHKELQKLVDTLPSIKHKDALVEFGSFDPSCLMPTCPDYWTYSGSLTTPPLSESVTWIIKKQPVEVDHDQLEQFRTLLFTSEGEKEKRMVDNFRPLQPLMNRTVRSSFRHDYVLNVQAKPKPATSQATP
Sequence of Carbonic anhydrase 5A, mitochondrial (Homo sapiens) (P35218 whole entry): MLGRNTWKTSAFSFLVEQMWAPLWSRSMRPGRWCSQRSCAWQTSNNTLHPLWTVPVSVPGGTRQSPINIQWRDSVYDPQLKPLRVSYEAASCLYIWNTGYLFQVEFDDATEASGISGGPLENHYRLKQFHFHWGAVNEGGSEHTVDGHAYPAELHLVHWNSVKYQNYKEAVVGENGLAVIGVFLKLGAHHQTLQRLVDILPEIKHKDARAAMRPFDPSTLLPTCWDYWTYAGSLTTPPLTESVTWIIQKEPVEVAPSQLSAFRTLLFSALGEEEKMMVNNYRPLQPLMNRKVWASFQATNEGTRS

As to `CC(N)CSc1ccccc1` (stereo not given), the Ka in data set [1] amounted to 82.4 µM; in data set [3], 18.7 µM; in data set [5], 11.8 µM; in [6] it was 23.4 µM; in [7], 26.8 µM; in data set [8] it was 9.8 µM. The Ka was 74.8 µM in [11]; 12.4 µM in [16]; above 100 µM in data set [17]; 70.9 µM in data set [18]; 7.1 µM in data set [19]. The result in the data set on Mus musculus [2] and in the data set with Mus musculus [12] was Active. For the same compound, the Activity result in data set [4] and in data set [14] was “Non-Toxic” each time. Further, the Activity_index in the data set on Mus musculus [9] was determined as 0.185; with Mus musculus [13] it was 0.111. Further, the result in the data set on Mus musculus [10] and in the data set on Mus musculus [20] was inactive. Also, the IC50 in data set [15] is 57.3 µM.

By IC50 is commonly meant the point on the concentration scale where inhibition reaches its midpoint. Read a low IC50 as higher potency.
